The test system of one series is BRG1/BRM. Put plainly: Immunoblot for BRG1/BRM and cleaved PARP in degrader-treated neurospheres. The format is cell-based, human. In outline: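 BT869, HSJD-DIPG007 and SU-DIPGXIIIP* neurospheres were collected 24, 48 and 72 h after rising degrader concentrations; SU-DIPGXIIIP* was also collected at 6 h. SU-DIPGXIIIP* gave nuclear extracts; the other two gave whole-cell lysates in NP-40/deoxycholate/SDS buffer with protease and phosphatase inhibitors. Blots were blocked in 5% milk/TBST, then BRG1, BRM, PARP, cleaved PARP, GAPDH and H3 antibodies at 1:1,000 overnight at 4°C, then HRP secondary 1 h at RT, then ECL.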

Series [1] concerns BRG1 binding sites in BT869 (H3.3K27M-glioma) neurospheres. As to the kind of experiment: ATAC-seq chromatin accessibility in drug-treated BT869 neurospheres. The conditions noted are these: BT869, 1 μmol/L, 24 and 48 hours. Type of series: cell-based, human. In outline:
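BT869 neurospheres were exposed to DMSO or 1 μmol/L BRG1/BRM inhibitor or degrader and collected 24 or 48 h later without FACS enrichment of viable cells. Bulk ATAC-seq was run as two biological replicates, each with two technical replicates. Genes linked to differentially accessible peaks were overlapped with single-cell H3K27M glioma metaprograms.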

Series [2] in a line: Pharmacokinetic study, drug in plasma and brain after intraperitoneal dose. Type of series: in vivo, CD1 mice. To be noted: after intraperitoneal administration, mass spectrometry. In outline: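 Female CD1 mice, three per time point, received a single i.p. dose of test compound in 10% hydroxypropyl β-cyclodextrin in sterile water. Plasma and brain were collected at 30 min, 2 h and 4 h and quantified by LC/MS-MS. Parameters came from a noncompartmental model.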

For series [3], the system named is SW-13 BRG1/BRM-deficient adrenocortical carcinoma cell line. Put plainly: Cell viability in BRG1/BRM-deficient control cell line. The format is cell-based. To be noted: Homo sapiens, SW13. In outline: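 SW-13 cells were dosed with test compound at 24 and 96 h after plating, across 10 nmol/L to 10 μmol/L. Viability was read by CellTiter-Glo 7 days after drug exposure. Concentrations were log10-transformed and responses normalized to DMSO controls. Log IC50 was interpolated from a variable-slope least-squares fit.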

Series [4] can be described thus: Plasma level after a single subcutaneous injection. The conditions noted are these: single subcutaneous injection of 50 mg/kg. The format is in vivo.
Series [5] can be described thus: Kinetic solubility analysis. The format is physicochemical. To be noted: PBS, pH 7.4, aqueous buffer, kinetic from dmso stock. In outline:
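Test compound as a 10 mmol/L DMSO stock was diluted into 50 mmol/L PBS, pH 7.4, to a final 200 μmol/L. This was done in the lower chamber of filter vials by a contract laboratory.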

The subject of series [6] is BT869 (H3.3K27M-glioma) subcutaneous tumors. Put plainly: Subcutaneous xenograft, BT869. Type of series: in vivo, NSG mice. In outline: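 Female NSG mice aged about 6–8 weeks were implanted with BT869 cells, 3 × 10^6 in PBS/Matrigel, into the right flank. Groups of 10 received the degrader at 50 mg/kg i.p. daily or vehicle for up to 60 days. BRG1 immunostaining was scored as nuclear DAB OD mean.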

The target of a further series is BRG1 (Homo sapiens, UniProt P51532). As to the kind of experiment: SILAC quantitative proteomics in BT869 neurospheres. The format is cell-based. The conditions noted are these: BT869, 1 μmol/L, 2 days of treatment. In outline: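 BT869 cells were SILAC-labelled for 5 passages in custom TSM medium with heavy (13C615N2 lysine, 13C615N4 arginine) or light amino acids; incorporation was >95%. Cells (1.5 × 106) were seeded 1 day ahead, then given DMSO (light) or 1 μmol/L degrader (heavy) for 48 h. Lysis was in RIPA with protease inhibitors, benzonase and 1 mmol/L DTT. BCA-matched lysates were mixed 1:1. Significance came from a heteroscedastic two-tailed t test.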
Sequence of BRG1 (P51532 whole entry): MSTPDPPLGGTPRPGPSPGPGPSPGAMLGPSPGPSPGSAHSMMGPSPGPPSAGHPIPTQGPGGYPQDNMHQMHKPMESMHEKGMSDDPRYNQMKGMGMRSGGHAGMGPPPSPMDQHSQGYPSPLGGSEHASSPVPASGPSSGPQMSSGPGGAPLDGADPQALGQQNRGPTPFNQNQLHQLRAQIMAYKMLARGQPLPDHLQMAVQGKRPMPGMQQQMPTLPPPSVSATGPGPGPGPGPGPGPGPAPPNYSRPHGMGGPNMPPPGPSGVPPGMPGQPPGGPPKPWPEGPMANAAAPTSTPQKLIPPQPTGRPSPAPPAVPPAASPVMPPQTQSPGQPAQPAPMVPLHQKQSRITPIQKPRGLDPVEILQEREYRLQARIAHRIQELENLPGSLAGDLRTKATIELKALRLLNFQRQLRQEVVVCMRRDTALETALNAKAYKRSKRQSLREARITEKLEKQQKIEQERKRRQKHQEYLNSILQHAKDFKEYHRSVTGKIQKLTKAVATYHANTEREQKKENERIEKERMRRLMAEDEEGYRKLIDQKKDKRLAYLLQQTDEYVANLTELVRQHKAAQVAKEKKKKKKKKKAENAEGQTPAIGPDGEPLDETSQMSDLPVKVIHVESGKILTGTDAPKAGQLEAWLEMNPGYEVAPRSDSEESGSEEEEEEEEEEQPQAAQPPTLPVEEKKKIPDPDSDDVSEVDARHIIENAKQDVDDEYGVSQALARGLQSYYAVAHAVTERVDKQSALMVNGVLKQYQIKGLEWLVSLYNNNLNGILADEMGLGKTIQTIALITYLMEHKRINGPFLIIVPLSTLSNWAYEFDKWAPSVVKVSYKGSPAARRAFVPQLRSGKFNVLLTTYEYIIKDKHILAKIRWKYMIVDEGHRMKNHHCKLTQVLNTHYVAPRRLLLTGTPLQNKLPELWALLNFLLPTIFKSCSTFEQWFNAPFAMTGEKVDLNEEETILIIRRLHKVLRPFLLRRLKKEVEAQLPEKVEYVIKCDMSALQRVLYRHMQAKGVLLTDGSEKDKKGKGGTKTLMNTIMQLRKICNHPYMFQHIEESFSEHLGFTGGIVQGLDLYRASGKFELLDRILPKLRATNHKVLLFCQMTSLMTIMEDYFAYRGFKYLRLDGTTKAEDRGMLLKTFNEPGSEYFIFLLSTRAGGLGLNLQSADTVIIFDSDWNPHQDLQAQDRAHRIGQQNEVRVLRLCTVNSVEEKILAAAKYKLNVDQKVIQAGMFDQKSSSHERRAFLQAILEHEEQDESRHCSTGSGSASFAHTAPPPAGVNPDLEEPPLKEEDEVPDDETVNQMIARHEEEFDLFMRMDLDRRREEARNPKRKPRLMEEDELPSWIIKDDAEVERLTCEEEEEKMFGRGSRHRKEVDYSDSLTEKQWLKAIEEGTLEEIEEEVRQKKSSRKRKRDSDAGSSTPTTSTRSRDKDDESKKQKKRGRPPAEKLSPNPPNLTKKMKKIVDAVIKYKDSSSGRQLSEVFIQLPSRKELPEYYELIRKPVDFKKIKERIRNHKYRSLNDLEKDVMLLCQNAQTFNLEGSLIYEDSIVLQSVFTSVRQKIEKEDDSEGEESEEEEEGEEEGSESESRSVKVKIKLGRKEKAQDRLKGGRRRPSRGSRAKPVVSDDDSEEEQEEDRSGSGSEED

pIC50: −log10 of the molar value.

Broadly, the pIC50 is the IC50 on a negative log10 scale, so that one unit is a factor of ten. Read a low pIC50 as a large IC50. What is called solubility is how much of the substance goes into solution per volume. A low value points to a poorly soluble substance.

Regarding `Cc1ncsc1-c1ccc([C@H](C)NC(=O)[C@@H]2C[C@@H](O)CN2C(=O)[C@@H](NC(=O)CN2CCN(c3cc(-c4ccccc4O)nnc3N)CC2)C(C)(C)C)cc1` [AU-15330, reference compound], the “Time to degradation of BRG1/BRM” value in the series with BRG1/BRM (SU-DIPGXIIIP* cells) was at most 6 h. The “Lowest concentration degrading BRG1/BRM” value with BRG1/BRM (SU-DIPGXIIIP* cells, 6 hours) was 500 nmol/L. Moreover, in series [1], the “DNA accessibility at BRG1 binding sites (ATAC-seq)” value is “decrease in DNA accessibility at BRG1 binding sites”.
Regarding `O=C1CCC(N2C(=O)c3cccc(NCCCCNC(=O)c4cccc(C#Cc5cc(NC(=O)Nc6ccnc(Cl)c6)ccn5)c4)c3C2=O)C(=O)N1` (stereo not drawn) [JQ-dS-4, 3-((4-(3-(2-chloropyridin-4-yl)ureido)pyridin-2-yl)ethynyl)-N-(4-((2-(2,6-dioxopiperidin-3-yl)-1,3-dioxoisoindolin-4-yl)amino)butyl)benzamide], in series [2], the “Blood–brain barrier penetrance” value is given as “limited penetration into brain tissue”. This molecule also had a negative logarithm of the IC50 (pIC50) in series [3] of 5.22. The Plasma levels in series [4] was 240 ng/mL; in series [4] (converted from ng/mL), around 300 nM. Also, the solubility at 24 h in series [5] was below 1.56 µM. Besides, the “Time to complete degradation of BRG1/BRM” value came out at 48 h in the series on BRG1/BRM (BT869 cells), 72 h in the series on BRG1/BRM (HSJD-DIPG007 cells) and 72 h in the series with BRG1/BRM (SU-DIPGXIIIP* cells). Also, the “DNA accessibility at BRG1 binding sites (ATAC-seq)” value in series [1] is “decrease in DNA accessibility at BRG1 binding sites”. Further, the “Degradation of BRG1 in treated tumors” value in series [6] (BT869 s.c., 50 mg/kg i.p. daily, versus vehicle) is given as “negligible degradation of BRG1”. Moreover, the “Body weight and toxic effects (plasma, liver, spleen)” value in series [6] (mice treated for 45 days, Compound 14 20 mg/kg i.p. daily, JQ-dS-4 50 mg/kg i.p. daily) was “did not observe any significant changes in body weight or toxic effects”. In addition, the “Proteins degraded (SILAC)” value on BRG1 is reported as “BRG1 was one of the top significant proteins degraded”.

Values taken from publication PMC9716260 (Cancer Discovery, 2022).
